# According to ChEMBL document CHEMBL3108779, “Pyrronazols, metabolites from the myxobacteria Nannocystis pusilla and N. exedens, are unusual chlorinated pyrone-oxazole-pyrroles” (J Nat Prod, 2014):
# Activity calls are given as the source filed them. No cut-off for these calls is given here.
# Experiments:
# Wickerhamomyces anomalus = assay: Antifungal activity against Wickerhamomyces anomalus DSM 6766 assessed as growth inhibition after 24 to 48 hrs; assay type: functional
# Procedure, shortened: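 Yeast grown at 30 °C, 160 rpm for 24−48 h and adjusted to OD548 0.1, then tested by 1:1 serial dilution in MYC medium (1.0% glucose, 1.0% phytone peptone, 50 mM HEPES, pH 7.0) in 96-well plates. MIC taken as the lowest concentration preventing visible growth.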
# Mucor hiemalis = assay: Antifungal activity against Mucor hiemalis DSM 2656 assessed as growth inhibition after 24 to 48 hrs; assay type: functional
# Procedure, shortened: (§1)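 Fungi pre-grown at 30 °C and 160 rpm for 24−48 h. Tested by 1:1 serial dilution in 96-well microtiter plates in MYC medium (1.0% glucose, 1.0% phytone peptone, 50 mM HEPES, pH 7.0). MIC was the lowest concentration preventing visible growth.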
# Paenibacillus polymyxa = assay: Antibacterial activity against Paenibacillus polymyxa DSM 36 assessed as growth inhibition after 24 to 48 hrs; assay type: functional
# [1] = Cytotoxicity against HUVEC after 5 days by MTT assay; assay type: cell-based; conditions: human, HUVEC cells
# Procedure, shortened: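 Nontransformed HUVEC kept in EBM-2 with 10% FBS at 37 °C under 10% CO2. MTT read-out in 96-well plates gives the IC50, with methanol as negative control.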
# Aspergillus flavus = assay: Antifungal activity against Aspergillus flavus DSM 1959 assessed as growth inhibition after 24 to 48 hrs; assay type: functional
# Procedure, shortened: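 Fungus grown at 30 °C, 160 rpm for 24−48 h, then tested by 1:1 serial dilution in MYC medium (1.0% glucose, 1.0% phytone peptone, 50 mM HEPES, pH 7.0) in 96-well plates. MIC read as the lowest concentration preventing visible growth.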
# A549 = assay: Cytotoxicity against human A549 cells after 5 days by MTT assay; assay type: functional; conditions: A549, 120 h, read-out: LD50 (the source's name)
# Procedure, shortened: (§2)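 A549, KB-3-1 and mouse fibroblast L929 cells cultured in DMEM plus 10% FBS at 37 °C, 10% CO2. IC50 determined by MTT assay in 96-well microplates; methanol served as negative control.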
# [2] = Cytotoxicity against human KB3-1 cells after 5 days by MTT assay; assay type: functional; conditions: KB 3-1, 120 h, read-out: LD50 (the source's name); procedure, shortened: as §2
# [3] = test system: Chromobacterium violaceum; assay: Antibacterial activity against Chromobacterium violaceum DSM 30191 assessed as growth inhibition after 24 to 48 hrs; assay type: functional
# SK-OV-3 = assay: Cytotoxicity against human SKOV3 cells after 5 days by MTT assay; assay type: functional; conditions: SK-OV-3, 120 h, read-out: LD50 (the source's name)
# Procedure, shortened: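 Human ovarian carcinoma SKOV3 cells maintained in McCoy's medium with 10% FBS, 37 °C, 10% CO2. IC50 obtained from MTT assay in 96-well plates, with methanol as negative control.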
# Aspergillus fumigatus = assay: Antifungal activity against Aspergillus fumigatus DSM 15966 assessed as growth inhibition after 24 to 48 hrs; assay type: functional; procedure, shortened: as §1
# [4] = Antifungal activity against Trichosporon oleaginosus DSM 11815 assessed as growth inhibition after 24 to 48 hrs; assay type: functional; conditions: Cutaneotrichosporon oleaginosum
# Procedure, shortened: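 Yeast pre-grown at 30 °C and 160 rpm for 24−48 h, then adjusted to OD548 0.1. Tested by 1:1 serial dilution in 96-well plates in MYC medium (1.0% glucose, 1.0% phytone peptone, 50 mM HEPES, pH 7.0). MIC was the lowest concentration preventing visible growth.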
# [5] = test system: Mycolicibacterium diernhoferi; assay: Antibacterial activity against Mycobacterium diernhoferi DSM 43542 assessed as growth inhibition after 24 to 48 hrs; assay type: functional
# Mycobacterium sp. = assay: Antibacterial activity against Mycobacterium sp. DSM 43270 assessed as growth inhibition after 24 to 48 hrs; assay type: functional
# L929 = assay: Cytotoxicity against mouse L929 cells after 5 days by MTT assay; assay type: functional; conditions: L929, 120 h, read-out: LD50 (the source's name); procedure, shortened: as §2
# Nocardia sp. = assay: Antibacterial activity against Nocardia sp. DSM 43069 assessed as growth inhibition after 24 to 48 hrs; assay type: functional
SMILES,MIC (Wickerhamomyces anomalus; Hansenula anomala) [µg/mL],MIC (Mucor hiemalis),MIC (Paenibacillus polymyxa),IC50 at 120 h [1] [µM],MIC (Aspergillus flavus),CC50 (A549) [µM],CC50 [2] [µM],MIC [3],CC50 (SK-OV-3) [µM],MIC (Aspergillus fumigatus),MIC [4],MIC [5],MIC (Mycobacterium sp.),CC50 (L929) [µM],MIC (Nocardia sp.),MIC (Wickerhamomyces anomalus)
C[C@@H]1[C@H](O)[C@@H](C)/C=C/C=C/CC/C=C/C=C/C=C/C=C/[C@H](O[C@@H]2O[C@H](C)[C@@H](O)[C@H](N)[C@@H]2O)C[C@@H]2O[C@](O)(C[C@@H](O)[C@H](O)CC[C@@H](O)C[C@@H](O)C[C@@H](O)CC(=O)O[C@H]1C)C[C@H](O)[C@H]2C(=O)O.O,0.52,2.1 µg/mL,,,,,,,,,,,,,,
CN(C)[C@@H]1C(O)=C(C(N)=O)C(=O)[C@@]2(O)C(O)=C3C(=O)c4c(O)cccc4[C@@](C)(O)[C@H]3[C@H](O)[C@@H]12.Cl [OXYTETRACYCLINE HYDROCHLORIDE],,,6.7 µg/mL,,,,,,,,,,,,,
Oc1cccc2nc3c(O)cccc3nc12,33.3,33.3 µg/mL,66.7 µg/mL,3.81,inactive,5.65,5.81,66.7 µg/mL,2.59,inactive,inactive,33.3 µg/mL,66.7 µg/mL,11.3,33.3 µg/mL,
COC1=CC(=O)O[C@H](c2coc(/C(=C/c3ccc(Cl)[nH]3)CO)n2)[C@@H]1C,,33.3 µg/mL,inactive,> 27.4,inactive,> 27.1,> 27.4,inactive,> 27.4,inactive,inactive,inactive,inactive,> 27.4,inactive,inactive
C[C@@H]1[C@H](O)[C@@H](C)/C=C/C=C/C=C/C=C/C=C/C=C/C=C/[C@H](O[C@@H]2O[C@H](C)[C@@H](O)[C@H](N)[C@@H]2O)C[C@@H]2O[C@](O)(C[C@@H](O)C[C@@H](O)[C@H](O)CC[C@@H](O)C[C@@H](O)CC(=O)O[C@H]1C)C[C@H](O)[C@H]2C(=O)O [AMPHOTERICIN B],,,,,1 µg/mL,,,,,< 0.52 µg/mL,,,,,,
OC[C@H]1O[C@H](Oc2cccc3nc4c(O)cccc4nc23)[C@@H](O)[C@@H]1O,,inactive,inactive,,inactive,,,inactive,,33.3 µg/mL,inactive,66.6 µg/mL,,,inactive,inactive
CN[C@@H]1[C@H](O[C@H]2[C@H](O[C@H]3[C@H](O)[C@@H](O)[C@H](N=C(N)N)[C@@H](O)[C@@H]3N=C(N)N)O[C@@H](C)[C@]2(O)C=O)O[C@@H](CO)[C@H](O)[C@H]1O.CN[C@@H]1[C@H](O[C@H]2[C@H](O[C@H]3[C@H](O)[C@@H](O)[C@H](N=C(N)N)[C@@H](O)[C@@H]3N=C(N)N)O[C@@H](C)[C@]2(O)C=O)O[C@@H](CO)[C@H](O)[C@H]1O.O=S(=O)(O)O.O=S(=O)(O)O.O=S(=O)(O)O [STREPTOMYCIN SULFATE],,,,,,,,2.1 µg/mL,,,0.1 µg/mL,< 0.52 µg/mL,2.1 µg/mL,,< 0.52 µg/mL,
